Bioassay records as filed in PubChem BioAssay.
Rev-RRE block – HIV-1 Rev-RRE binding inhibitors, primary screen, biochemical, FRET, protein-RNA interaction; Rev peptide-RRE RNA binding; inhibition, % at 8 µM; 0.79% of 97,000 active; AID 704, 2007;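 active means inhibition above the screen-wide mean plus 3 SD, cut at about 35% in these data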;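 further: 0% = median DMSO wells and 100% = median Neomycin B control wells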
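Test system: Cy5-tagged RRE RNA duplex with fluorescein-tagged Rev peptide; Probe or stimulus: labelled Rev peptide; Schedule: 5 min preincubation and 15 min binding, 25 °C; Signal: FRET fluorescence readout; Evaluation: % inhibition from 671/540 nm acceptor-to-donor ratio, scaled between controls; Control set: DMSO and neomycin B.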
Cav32 inh – Cav3.2 calcium influx blockers – cell-based, Fluo-4 calcium fluorescence, FDSS, MLSMR library, primary screen. Cav3.2-expressing cells; active compounds read low. AID 449739, 2010. Voltage-dependent T-type calcium channel subunit alpha-1H (Homo sapiens), O95180. 4% of 100,000 active. B-score at 10 µM;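 active means single-dose well whose peak fluorescence ratio is a statistical outlier from its plate by either plate-standardised score or position-corrected B-score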
CYP2C9 inh – blockers of cytochrome P450 2C9 activity – biochemical, luminescence, ADME assay, primary screen | inhibition, % at 5 µM | 20% of 96,000 active | AID 777, 2007 | P11712 | CYP2C9 Supersomes, luciferin-H conversion;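 active means blocking of liver enzyme CYP2C9 beyond about 50% at 5 µM, limit read from the data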
CYP2C9 act – human CYP2C9 activators, primary screen, biochemical, luminescence | recombinant CYP2C9, luciferin-H conversion; active compounds read high; factor 1 = untreated enzyme, 0 = blocked | 1.4% of 96,000 active | activation factor at 5 µM | AID 1024, 2008;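 active means activation factor of 2 or more for CYP2C9 at a 5 µM dose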;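 further: 0 = sulfaphenazole-blocked wells and 1 = vehicle-only wells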
CYP2C19 act – human CYP2C19 activators, primary screen, biochemical, luminescence | 96,000 tested, under 10 active | recombinant CYP2C19, luciferin-H EGE luminescence; active compounds read high; 0 = fully inhibited enzyme, 1 = untreated enzyme | activation factor at 5 µM;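 active means activation factor of at least 2 at 5 µM in the primary screen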;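 further: 0 = wells with 2.5 mM tranylcypromine and 1 = vehicle-only wells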
Target sequence (P33261 whole entry, looked up): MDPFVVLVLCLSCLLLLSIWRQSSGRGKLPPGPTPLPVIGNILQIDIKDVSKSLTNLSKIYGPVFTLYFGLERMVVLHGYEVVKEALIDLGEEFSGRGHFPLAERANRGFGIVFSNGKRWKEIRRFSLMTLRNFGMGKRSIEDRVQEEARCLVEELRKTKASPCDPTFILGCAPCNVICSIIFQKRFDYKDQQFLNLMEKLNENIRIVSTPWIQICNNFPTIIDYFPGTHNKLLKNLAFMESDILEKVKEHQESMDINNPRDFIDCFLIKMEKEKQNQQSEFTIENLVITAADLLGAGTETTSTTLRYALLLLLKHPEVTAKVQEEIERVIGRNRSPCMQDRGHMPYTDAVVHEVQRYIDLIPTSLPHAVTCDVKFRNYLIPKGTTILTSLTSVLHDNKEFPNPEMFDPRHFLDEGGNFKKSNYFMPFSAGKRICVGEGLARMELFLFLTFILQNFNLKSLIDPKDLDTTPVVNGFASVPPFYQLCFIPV
CYP2C19 inhib – blockers of cytochrome P450 2C19 activity – biochemical, luminescence, ADME assay, primary screen. P33261. CYP2C19 Supersomes, luciferin-H EGE luminescence, 30 min. inhibition, % at 5 µM. 21% of 96,000 active. AID 778, 2007;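 active means CYP2C19 inhibition above a set limit at 5 µM in the primary screen, cut at about 50% in these data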;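 further: plate controls were negative control wells for no effect and 2.5 mM tranylcypromine positive control for full effect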
An asterisk follows results filed as active; nt = not tested or not shown. A selection: hits, their analogues and other compounds. The true share with any hit is near 27%.

SMILES	Rev-RRE block	Cav32 inh	CYP2C9 inh	CYP2C9 act	CYP2C19 act	CYP2C19 inhib
CCCOc1ccccc1C1NC(=O)NC(C)=C1C(=O)OCCOCC (stereo unspecified)	1.2	1.47	21.0	0.8	0.8	23.6
COc1ccc(Cl)cc1NC(=O)CSc1nnc(Cc2cccn2C)n1-c1ccc(F)cc1	nt	-6*	11.1	0.9	0.7	26.6
CSc1nc(C)c(CCOC(=O)c2cccc(C)c2)c(=O)[nH]1	6.8	-0.52	26.1	0.7	0.9	12.8
Cc1ccc(-c2nnc(Nc3ccccc3)o2)cc1	6.1	-0.399	22.4	0.8	0.6	44.9
Cc1ccccc1OCC(=O)Nc1ccc2c(c1)OCO2	1.9	nt	29.8	0.7	0.3	66.3*
Cc1cc(Nc2ccc(Cl)cc2)n(-c2cccc(Cl)c2)n1	13.9	-2.03	98.0*	0	0	98.7*
Cc1onc(-c2ccccc2Cl)c1C(=O)N(C)C1CCCCC1	2.9	nt	21.0	0.8	0.6	43.0
CCOC(=O)C1CCCN(C(=O)Cn2nc(CC)n3c(cc4sccc43)c2=O)C1 (stereo unspecified)	3.5	1.96	44.9	0.6	0.2	83.8*
O=c1cc(NCc2ccco2)c2ccccc2o1	1.5	0.357	10.8	0.9	0.6	44.6
CC1CCN(C(=O)N2c3ccccc3Sc3ccccc32)CC1	11.5	0.113	-1.0	1	0.8	15.0
CCc1ccc(C(=O)CSc2n[nH]c(C)n2)cc1	nt	0.142	35.1	0.6	0.1	88.8*
Cc1cccc(NS(=O)(=O)c2c(C)n[nH]c2C)c1	0.7	-1.43	79.0*	0.2	0.3	68.3*
CC1(C)N=C(c2ccc(Cl)cc2Cl)C(=O)N1	4.1	-1.03	45.9	0.5	0.2	80.1*
COc1ccc(S(=O)(=O)N(C)CC(=O)Nc2ccc(C(F)(F)F)cc2)cc1Cl	17.9	0.963	56.6*	0.4	0.9	6.7
O=C(O)Cc1c[nH]c2ccccc12	nt	1.18	nt	nt	nt	nt
Cc1cn(C(=O)c2ccccc2)c(=S)n1-c1ccc(Br)cc1	7.8	-2.24	nt	nt	nt	nt
CCOC(=O)[C@@H]1[C@H]2COc3ccc(Br)cc3[C@@H]2N2C(=O)N(c3cccc(F)c3)C(=O)[C@]12C	nt	-1.7	nt	nt	nt	nt
CSCSC1=C(C#N)C(c2ccc(Cl)cc2)C(C(C)=O)=C(C)N1 (stereo unspecified)	11.0	-5.5*	100.0*	0	0	98.1*
COc1cc(C)c(CNc2cc(C)cc(C)c2)cc1C	1.3	2.63	6.9	0.9	0.7	29.3
CCN1C(=O)NC(c2cc(Br)ccc2OC)C(C(=O)OC)=C1C (stereo unspecified)	2.7	-0.0759	nt	nt	nt	nt
Cc1ccc(-n2nc3c(c2NC(=O)c2cccs2)CSC3)cc1	-1.7	-6.26*	71.8*	0.3	0.8	22.0
Cc1cc(NC(=O)CSc2nc(CCC3CCCC3)nc3ccccc23)no1	16.2	-8.74*	90.3*	0.1	0.1	87.4*
COc1cccc(NC(=O)CSc2nnc(-c3cccs3)n2C)c1	-0.4	1.29	11.3	0.9	0.8	24.1
COc1cc(C(=O)N(C)c2nnc(-c3cccnc3)s2)cc(OC)c1OC	4.7	0.353	-7.3	1.1	1	0.9
O=C(c1ccc(Br)o1)N1CCN(C/C=C/c2ccccc2)CC1	5.2	-0.0342	62.9*	0.4	0.4	64.6*
O=C(NCc1ccccc1)c1ccc2c(c1)C(=O)N(Cc1ccncc1)C2=O	5.8	-0.214	89.6*	0.1	0.3	70.6*
CCn1c(SCC(=O)NCCc2ccccc2)nc2c(c1=O)SC(C)C2 (stereo unspecified)	3.6	0.721	91.8*	0.1	0.2	76.0*
COc1ccccc1NC(=O)N1CCCC1C(=O)NCc1ccc(F)cc1 (stereo unspecified)	-0.9	0.392	-45.7	1.5	0.7	27.5
